The nature of assay [1]: Selectivity for human matriptase over bovine thrombin. In short, it runs like this:
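Enzyme was preincubated with inhibitor before substrate addition. Matriptase substrate: t-Boc-Gln-Ala-Arg-AMC; thrombin substrate: N-tBoc-Leu-Arg-Arg-AMC. AMC release read at ex 360/em 480 nm over six to seven inhibitor concentrations. Ki from Dixon plots using two substrate concentrations.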

In another assay the target is Prothrombin (Bos taurus, UniProt P00735). Nature of the assay: (§1) Inhibition of bovine thrombin. In a few lines:
(§2)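 Room-temperature fluorogenic assay in 100 mM Tris-HCl (pH 8.5) with 100 mg/mL BSA. Enzyme and inhibitor were preincubated, then N-tBoc-Leu-Arg-Arg-AMC substrate was added. Hydrolysis was followed by fluorescence (ex 360 nm, em 480 nm) at six to seven inhibitor concentrations. Ki was taken from Dixon plots of two data sets at different substrate concentrations.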

Another assay concerns the target Prothrombin (Bos taurus) (UniProt P00735). The description is as §1. In short, it runs like this: as §2
The target in assay [2] is T1, Suppressor of tumorigenicity 14 protein (Homo sapiens, UniProt Q9Y5Y6).
T1 sequence (Q9Y5Y6 whole entry): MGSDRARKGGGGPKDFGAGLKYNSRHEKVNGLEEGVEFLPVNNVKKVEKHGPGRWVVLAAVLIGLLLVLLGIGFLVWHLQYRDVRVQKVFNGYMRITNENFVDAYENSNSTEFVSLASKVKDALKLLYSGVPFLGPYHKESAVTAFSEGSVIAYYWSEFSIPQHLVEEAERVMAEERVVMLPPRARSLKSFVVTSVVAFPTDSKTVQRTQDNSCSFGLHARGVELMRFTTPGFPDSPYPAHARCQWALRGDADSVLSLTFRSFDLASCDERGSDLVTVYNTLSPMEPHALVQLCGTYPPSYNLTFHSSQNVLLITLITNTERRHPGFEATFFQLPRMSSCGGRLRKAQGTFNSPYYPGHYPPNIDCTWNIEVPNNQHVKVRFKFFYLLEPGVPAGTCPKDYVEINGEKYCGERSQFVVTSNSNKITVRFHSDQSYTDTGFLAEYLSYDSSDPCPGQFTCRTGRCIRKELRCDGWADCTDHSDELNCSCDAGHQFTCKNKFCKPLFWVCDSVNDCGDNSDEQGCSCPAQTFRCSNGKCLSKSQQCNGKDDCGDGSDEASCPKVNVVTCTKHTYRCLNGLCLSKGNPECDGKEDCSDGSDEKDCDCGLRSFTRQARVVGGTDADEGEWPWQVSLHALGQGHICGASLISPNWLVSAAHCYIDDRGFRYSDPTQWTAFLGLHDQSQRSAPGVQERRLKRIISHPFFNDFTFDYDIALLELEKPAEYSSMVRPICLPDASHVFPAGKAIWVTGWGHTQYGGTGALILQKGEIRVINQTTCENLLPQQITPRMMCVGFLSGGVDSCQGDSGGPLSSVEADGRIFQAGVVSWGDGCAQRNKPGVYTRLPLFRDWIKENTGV
As to the kind of experiment: Inhibition of human matriptase. In a few lines: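 Run at room temperature in 100 mM Tris-HCl (pH 8.5) with 100 mg/mL BSA. Enzyme and inhibitor were preincubated, then t-Boc-Gln-Ala-Arg-AMC was added and fluorescence read at ex 360 nm, em 480 nm over six to seven inhibitor concentrations. Ki came from Dixon plots at two substrate concentrations. A second format used purified matriptase with t-Boc-Gln-Ala-Arg-AFC in 100 mM Tris (pH 8.3) with BSA.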

Molecules are shown by their SMILES. The source made the active and inactive calls. No cut-off for these calls is given here.

Our source for the Ratio Ki, Ki and Activity values is ChEMBL document CHEMBL1138311, “Design and synthesis of novel and potent inhibitors of the type II transmembrane serine protease, matriptase, based upon the sunflower trypsin inhibitor-1” (J Med Chem, 2007).

For the molecule `CC[C@H](C)[C@@H]1NC(=O)[C@@H]2CCCN2C(=O)[C@@H]2CCCN2C(=O)[C@H]([C@@H](C)CC)NC(=O)[C@H](CO)NC(=O)[C@H](CCCCCN)NC(=O)[C@H]([C@@H](C)O)NC(=O)[C@@H]2CSSC[C@H](NC1=O)C(=O)N[C@@H](Cc1ccccc1)C(=O)N1CCC[C@@H]1C(=O)N[C@@H](CC(=O)O)C(=O)NCC(=O)N[C@@H](CCCNC(=N)N)C(=O)N2`, in assay [1], the Ratio Ki was 1.6. This molecule also returned a Ki at Prothrombin of 45.6 µM.

In the case of `CC[C@H](C)[C@@H]1NC(=O)[C@@H]2CCCN2C(=O)[C@@H]2CCCN2C(=O)[C@H]([C@@H](C)CC)NC(=O)[C@H](CO)NC(=O)[C@H](CCCN)NC(=O)[C@H]([C@@H](C)O)NC(=O)[C@@H]2CSSC[C@H](NC1=O)C(=O)N[C@@H](Cc1ccccc1)C(=O)N1CCC[C@@H]1C(=O)N[C@@H](CC(=O)O)C(=O)NCC(=O)N[C@@H](CCCNC(=N)N)C(=O)N2`, the outcome on Prothrombin (Bos taurus) was inactive.

Consider `CC[C@H](C)[C@@H]1NC(=O)[C@@H]2CCCN2C(=O)[C@@H]2CCCN2C(=O)[C@H]([C@@H](C)CC)NC(=O)[C@H](CO)NC(=O)[C@H](CCCCN)NC(=O)[C@H]([C@@H](C)O)NC(=O)[C@@H]2CSSC[C@H](NC1=O)C(=O)N[C@@H](Cc1ccccc1)C(=O)N1CCC[C@@H]1C(=O)N[C@@H](CC(=O)O)C(=O)NCC(=O)N[C@@H](Cc1ccc(NC(=N)N)cc1)C(=O)N2`, for which the Ratio Ki in assay [1] stood at 1.8. On Prothrombin, this molecule had a Ki of 164 µM.

For `CC[C@H](C)[C@@H]1NC(=O)[C@@H]2CCCN2C(=O)[C@@H]2CCCN2C(=O)[C@H]([C@@H](C)CC)NC(=O)[C@H](CO)NC(=O)[C@H](CCCNC(=N)N)NC(=O)[C@H]([C@@H](C)O)NC(=O)[C@@H]2CSSC[C@H](NC1=O)C(=O)N[C@@H](Cc1ccccc1)C(=O)N1CCC[C@@H]1C(=O)N[C@@H](CC(=O)O)C(=O)NCC(=O)N[C@@H](CCCNC(=N)N)C(=O)N2`, in assay [1], the Ratio Ki was found to be 0.18. In addition, at Prothrombin, the Ki is 0.86 µM.

Regarding `CC[C@H](C)[C@@H]1NC(=O)[C@@H]2CCCN2C(=O)[C@@H]2CCCN2C(=O)[C@H]([C@@H](C)CC)NC(=O)[C@H](CO)NC(=O)[C@H](CCCCN)NC(=O)[C@H]([C@@H](C)O)NC(=O)[C@@H]2CSSC[C@H](NC1=O)C(=O)N[C@@H](Cc1ccccc1)C(=O)N1CCC[C@@H]1C(=O)N[C@@H](CC(=O)O)C(=O)NCC(=O)N[C@@H](CCCNC(N)=O)C(=O)N2`, the Ratio Ki in assay [1] was 37. The molecule further came in with a Ki on Prothrombin of 827 µM.

For the molecule `CC[C@H](C)[C@@H]1NC(=O)[C@@H]2CCCN2C(=O)[C@@H]2CCCN2C(=O)[C@H]([C@@H](C)CC)NC(=O)[C@H](CO)NC(=O)[C@H](CCCCN)NC(=O)[C@H]([C@@H](C)O)NC(=O)[C@@H]2CSSC[C@H](NC1=O)C(=O)N[C@@H](Cc1ccccc1)C(=O)N1CCC[C@@H]1C(=O)N[C@@H](CC(=O)O)C(=O)NCC(=O)N[C@@H](CCCNC(=N)N)C(=O)N2`, in assay [1], the Ratio Ki came out at 50.

For `CC[C@H](C)[C@@H]1NC(=O)[C@@H]2CCCN2C(=O)[C@@H]2CCCN2C(=O)[C@H]([C@@H](C)CC)NC(=O)[C@H](CO)NC(=O)[C@H](CCCCN)NC(=O)[C@H]([C@@H](C)O)NC(=O)[C@@H]2CSSC[C@H](NC1=O)C(=O)N[C@@H](Cc1ccccc1)C(=O)N1CCC[C@@H]1C(=O)N[C@@H](CC(=O)O)C(=O)NCC(=O)N[C@@H](CCCCNC(=N)N)C(=O)N2`, the Ratio Ki in assay [1] is 8.9. The Ki on Prothrombin was found to be 7.63 µM.

With `CC[C@H](C)[C@@H]1NC(=O)[C@@H]2CCCN2C(=O)[C@@H]2CCCN2C(=O)[C@H]([C@@H](C)CC)NC(=O)[C@H](CO)NC(=O)[C@H](CCCCN)NC(=O)[C@H]([C@@H](C)O)NC(=O)[C@@H]2CSSC[C@H](NC1=O)C(=O)N[C@@H](Cc1c(F)c(F)c(F)c(F)c1F)C(=O)N1CCC[C@@H]1C(=O)N[C@@H](CC(=O)O)C(=O)NCC(=O)N[C@@H](CCCNC(=N)N)C(=O)N2`, in assay [1], the Ratio Ki came out at 37.8. Also, on Prothrombin, the affinity, expressed as Ki, was 33.6 µM.

Regarding `CC[C@H](C)[C@@H]1NC(=O)[C@@H]2CCCN2C(=O)[C@@H]2CCCN2C(=O)[C@H]([C@@H](C)CC)NC(=O)[C@H](CO)NC(=O)[C@H](CCCCN)NC(=O)[C@H]([C@@H](C)O)NC(=O)[C@H](CO)NC(=O)[C@H](CCCNC(=N)N)NC(=O)CNC(=O)[C@H](CC(=O)O)NC(=O)[C@H]2CCCN2C(=O)[C@H](Cc2ccccc2)NC(=O)[C@H](CO)NC1=O`, in assay [1], the Ratio Ki was 0.38. On Prothrombin, the affinity corresponds to a Ki of 40.4 µM.

Turning to `CC[C@H](C)[C@@H]1NC(=O)[C@@H]2CCCN2C(=O)[C@@H]2CCCN2C(=O)[C@H]([C@@H](C)CC)NC(=O)[C@H](CO)NC(=O)[C@H](CCCCN)NC(=O)[C@H]([C@@H](C)O)NC(=O)[C@@H]2CSCSC[C@H](NC1=O)C(=O)N[C@@H](Cc1ccccc1)C(=O)N1CCC[C@@H]1C(=O)N[C@@H](CC(=O)O)C(=O)NCC(=O)N[C@@H](CCCNC(=N)N)C(=O)N2`, in assay [1], the Ratio Ki came to 62.5. The results for the Ki (at Prothrombin; in assay [2]) were 10 µM and 160 nM, respectively.

In the case of `CC[C@H](C)[C@@H]1NC(=O)[C@@H]2CCCN2C(=O)[C@@H]2CCCN2C(=O)[C@H]([C@@H](C)CC)NC(=O)[C@H](CO)NC(=O)[C@H](CCCCN)NC(=O)[C@H]([C@@H](C)O)NC(=O)[C@@H]2CSSC[C@H](NC1=O)C(=O)N[C@@H](Cc1ccc(-c3ccccc3)cc1)C(=O)N1CCC[C@@H]1C(=O)N[C@@H](CC(=O)O)C(=O)NCC(=O)N[C@@H](CCCNC(=N)N)C(=O)N2`, the Ratio Ki in assay [1] is 25.6. The Ki on Prothrombin was found to be 25.6 µM.

Consider `CC[C@H](C)[C@@H]1NC(=O)[C@@H]2CCCN2C(=O)[C@@H]2CCCN2C(=O)[C@H]([C@@H](C)CC)NC(=O)[C@H](CO)NC(=O)[C@H](CCCCN)NC(=O)[C@H]([C@@H](C)O)NC(=O)[C@@H]2CSSC[C@H](NC1=O)C(=O)N[C@@H](Cc1ccc3ccccc3c1)C(=O)N1CCC[C@@H]1C(=O)N[C@@H](CC(=O)O)C(=O)NCC(=O)N[C@@H](CCCNC(=N)N)C(=O)N2`, for which, in assay [1], the Ratio Ki was 36. The Ki on Prothrombin turned out to be 16.3 µM.

As a reminder, the Ki is the equilibrium dissociation constant of an inhibitor or competing ligand from its target. Low values mean tighter binding, high ones weaker binding.
